Screens deposited in PubChem by several laboratories.
Shown are actives, neighbours in structure and some others; about 4% of the full set was active somewhere.
ERa coact inh – blocks coactivator binding to human estrogen receptor alpha; TR-FRET ER-alpha LBD / SRC-1 peptide, estradiol-bound; 1.7% of 86,000 active; P03372; AID 629; inhibition, % at 25.6 µM; in the data active = inhibition above about 50%;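 note: 0% = receptor plus peptide control and 100% = peptide only without receptor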
FAK blocker – inhibitors of human focal adhesion kinase. inhibition, %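 (tested at 7 µM)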. Q05397. biochemical FAK kinase activity assay. 0.84% of 97,000 active; in the data active = inhibition above about 19%;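 note: 0% = DMSO and 100% = reference compound high control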
ERa coact pot – enhances coactivator binding to human estrogen receptor alpha. TR-FRET ERalpha-LBD/SRC-Cy5 coactivator binding, 2 h; 100 = basal binding, no effect. coactivator binding (% of control), % at 25.6 µM. 1.3% of 86,000 active. AID 639; in the data active = activity above about 200%;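 note: binding measured in presence of low estradiol as agonist stimulus; 0% = peptide alone without receptor and 100% = receptor with peptide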
Rev-RRE block – inhibitors of HIV-1 Rev-RRE RNA interaction. P05866. Rev peptide-RRE RNA binding, FRET. inhibition, % at 8 µM. 0.79% of 97,000 active. AID 704;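 active = inhibition above the screen-wide mean plus 3 SD, cut at about 35% in these data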;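 note: 0% = median DMSO wells and 100% = median Neomycin B control wells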
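Assay system: Labelled RRE RNA duplex and labelled Rev peptide | Times: 5 min preincubation and 15 min binding, 25 °C | Detection: FRET, ex 480 nm, em 540 and 671 nm | Evaluation: % inhibition of FRET ratio versus controls | Benchmarks: DMSO wells as 0% and neomycin B wells as 100% inhibition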
ERb coact inh – blocks coactivator binding to human estrogen receptor beta; Q92731; TR-FRET ER-beta LBD / SRC1-Cy5 peptide binding; receptor agonist-loaded with 1 µM estradiol; inhibition, % at 25.6 µM; 1.3% of 86,000 active; AID 633;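 active = compounds whose percent inhibition of the receptor-coactivator binding signal exceeds about 50% in the single-dose screen, limit read from the data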;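 note: 0% = receptor plus peptide wells without compound and 100% = peptide-only wells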
Target sequence (Q92731 whole entry, looked up, the tested form may be a part): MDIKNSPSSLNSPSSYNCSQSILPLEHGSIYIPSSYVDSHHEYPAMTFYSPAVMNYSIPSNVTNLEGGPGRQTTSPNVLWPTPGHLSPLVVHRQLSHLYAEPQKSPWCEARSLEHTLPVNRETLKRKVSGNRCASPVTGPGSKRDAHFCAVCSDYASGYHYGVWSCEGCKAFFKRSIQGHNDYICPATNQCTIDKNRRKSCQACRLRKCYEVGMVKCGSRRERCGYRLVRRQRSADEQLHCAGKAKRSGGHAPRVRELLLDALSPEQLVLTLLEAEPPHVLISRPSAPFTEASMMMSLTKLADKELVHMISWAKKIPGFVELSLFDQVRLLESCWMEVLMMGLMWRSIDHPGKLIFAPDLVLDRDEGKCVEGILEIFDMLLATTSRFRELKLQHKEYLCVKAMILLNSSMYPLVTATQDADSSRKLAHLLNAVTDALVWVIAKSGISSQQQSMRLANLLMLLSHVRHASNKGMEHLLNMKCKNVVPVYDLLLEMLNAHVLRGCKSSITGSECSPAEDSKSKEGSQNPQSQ
Smad3 FoxH1 inh – blocks human Smad3 binding to FoxH1 peptide | P84022 | TR-FRET Smad3/Dy647-FoxH1 peptide binding, europium anti-His | inhibition, % at 25 µM | 0.29% of 88,000 active | AID 630;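 active = compounds that reduce the energy-transfer binding signal between the protein and its labelled peptide by more than half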;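 note: 0% = Smad3 plus labelled peptide maximal FRET and 100% = peptide-only background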
* marks the source's active call; other numbers are inactive results; [ ] = another dose, or the depositor's remark.

What do the screens show for `Nc1ncnc2nn([C@H]3O[C@@H](CO)[C@H](O)[C@H]3O)nc12`?
Smad3 FoxH1 inh: -4

What do the screens show for `CCOc1cc(N2CCOCC2)c(OCC)cc1NC(=O)c1cc(-c2ccco2)nc2ccccc12`?
ERa coact inh: 75*; ERa coact pot: 120; ERb coact inh: 39; Smad3 FoxH1 inh: 13

What do the screens show for `COc1ccc(-c2nn(C)c(=O)c3ccccc23)cc1NS(C)(=O)=O`?
ERa coact inh: -8; FAK blocker: -1; ERa coact pot: 109; Rev-RRE block: 1; ERb coact inh: -5; Smad3 FoxH1 inh: 1

Results for CN(C)c1ccc(-c2nnc(-c3ccc(S(=O)(=O)C(F)F)cc3)o2)cc1 ?
ERa coact inh: 55*[fluorescence artefact?]; FAK blocker: 3; ERa coact pot: 241*; Rev-RRE block: 28; ERb coact inh: 24; Smad3 FoxH1 inh: 3

What do the screens show for `COc1cccc(CNC(=O)c2nnn(CC(=O)Nc3ccc(C)c(C)c3)c2N)c1`?
ERa coact inh: 36; ERa coact pot: 287*; ERb coact inh: 13; Smad3 FoxH1 inh: 9

Results for CCN1c2ccccc2NC2C1C(C(C)=O)C(=O)N2c1ccc(Cl)cc1 (stereo not given) ?
ERa coact inh: -7; FAK blocker: 2; ERa coact pot: 113; Rev-RRE block: 50*; ERb coact inh: -5; Smad3 FoxH1 inh: 17

Results for Cc1ccc2[nH]c(=S)cc(C)c2c1 ?
ERa coact inh: 16; FAK blocker: -3; ERa coact pot: 83; Rev-RRE block: 3; ERb coact inh: 60*[fluorescence artefact?]; Smad3 FoxH1 inh: 18

What do the screens show for `COc1cc2cc(C(c3nnnn3C3CCCC3)N3CCCCCC3)c(=O)[nH]c2cc1OC` (stereo not given)?
ERa coact inh: 5; FAK blocker: 5; ERa coact pot: 82; Rev-RRE block: 58*; ERb coact inh: 8; Smad3 FoxH1 inh: 1

How did Cc1cc(=O)oc2cc(O)c(CN(C)CC(=O)O)cc12 do in these assays?
Smad3 FoxH1 inh: -12

How did CC1=NN(c2cccc(C(=O)O)c2)C(=O)/C1=C\C=C\c1ccco1 do in these assays?
ERa coact inh: 83*[fluorescence artefact?]; FAK blocker: 10; ERa coact pot: 15; Rev-RRE block: -52; ERb coact inh: 89*[fluorescence artefact?]; Smad3 FoxH1 inh: 40

What do the screens show for `CCC(CC)=N/N=C/c1c(O)n(CC)c2cc(C3=NNC(=O)CC3)ccc12`?
ERa coact inh: -15; FAK blocker: 0; ERa coact pot: 97; Rev-RRE block: 18; ERb coact inh: -2; Smad3 FoxH1 inh: 1

What do the screens show for `C[C@@H]1CCCC(CC(=O)O)(CC(=O)O)C1`?
Smad3 FoxH1 inh: 4

Results for N#CC1=C(N)C(C#N)(C#N)[C@H](c2ccoc2)[C@H]2CN(Cc3ccccc3)CC=C12 ?
ERa coact inh: 3; FAK blocker: 2; ERa coact pot: 86; Rev-RRE block: 100*[fluorescence artefact?]; ERb coact inh: 14; Smad3 FoxH1 inh: -1

What do the screens show for `O=C(Nc1nc(-c2ccco2)c(-c2ccco2)s1)C1CC(=O)N(c2ccc3c(c2)OCCO3)C1` (stereo not given)?
ERa coact inh: 47; ERa coact pot: 122; ERb coact inh: 71*[fluorescence artefact?]; Smad3 FoxH1 inh: -9

How did O=C1C(Cl)=C(N2CCCCC2)C(=O)C(Cl)=C1c1cnc(N2CCCCC2)s1 do in these assays?
ERa coact inh: 23; FAK blocker: 3; ERa coact pot: 31; Rev-RRE block: 23; ERb coact inh: 48; Smad3 FoxH1 inh: 14

Results for COc1cccc2cc3c(=O)n(-c4ccccc4)nc-3oc12 ?
ERa coact inh: 99*[fluorescence artefact?]; FAK blocker: -8; ERa coact pot: 6; Rev-RRE block: -4; ERb coact inh: 81*; Smad3 FoxH1 inh: 1

How did CCN1CCN(Cc2ccccc2NC(=O)Nc2ccc(C)cc2)CC1 do in these assays?
ERa coact inh: -6; FAK blocker: 0; ERa coact pot: 113; Rev-RRE block: 2; ERb coact inh: -4; Smad3 FoxH1 inh: 3

What do the screens show for `Clc1ccc2c(NC3CCC(N4CCCCC4)CC3)ccnc2c1` (stereo not given)?
Smad3 FoxH1 inh: 1

What do the screens show for `O=C(O)C(Sc1ccc(Cl)cc1)Sc1ccc(Cl)cc1`?
Smad3 FoxH1 inh: -2
